# Screening results: PubChem, several laboratories
# Rad51 HR inh: Rad51 (human) homologous recombination inhibition. 200,000 compounds, 0.085% hits. inhibition, % at 10 µM. AID 1385. Q06609. hRad51 DNA strand exchange, fluorescence dequenching;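 active means inhibition above 40% at the single screening dose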;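 further: 0% = DMSO control wells and 100% = blanks with heterologous ssDNA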
#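 Material: human Rad51–ssDNA filaments; Probe or stimulus: labelled 47-mer dsDNA for strand exchange; Doses: single 10 µM dose; Incubation: 37 °C 15-min filament assembly, 30-min compound preincubation, 15-min exchange; Technique: FRET fluorescence dequenching, excitation 485 nm, emission 520 nm; Measure: Fluorescence-based percent inhibition, control- and blank-normalised; Benchmarks: plate control and blank wells.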
# PMI act satM6P: PMI (human) activation, high substrate | P34949 | coupled PMI enzyme assay, resazurin fluorescence, 20 min; active compounds read high; 1 = untreated enzyme, 0 = substrate-free blank | activation factor at 20 µM | 190,000 compounds, 0.34% hits | AID 1216;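 active means activation factor of 2 or more at 20 µM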
# Target sequence (P34949 whole entry, looked up): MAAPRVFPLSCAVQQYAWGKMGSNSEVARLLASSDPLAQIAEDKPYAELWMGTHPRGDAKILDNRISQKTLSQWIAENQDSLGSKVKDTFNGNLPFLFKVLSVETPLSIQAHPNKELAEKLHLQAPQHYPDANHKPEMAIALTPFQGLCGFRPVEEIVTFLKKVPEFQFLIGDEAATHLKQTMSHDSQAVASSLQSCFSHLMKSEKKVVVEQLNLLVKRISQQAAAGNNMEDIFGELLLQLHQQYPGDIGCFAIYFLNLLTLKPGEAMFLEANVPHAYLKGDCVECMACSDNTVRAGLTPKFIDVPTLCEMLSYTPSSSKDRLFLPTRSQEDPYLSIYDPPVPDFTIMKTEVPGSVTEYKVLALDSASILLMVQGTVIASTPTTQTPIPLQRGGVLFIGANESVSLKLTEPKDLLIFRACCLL
#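 Test system: human phosphomannose isomerase with PGI, G6PDH, diaphorase coupling enzymes; Amount: PMI at 15 ng/mL final; Reagent: Mannose-6-phosphate 1.0 mM (near-saturating) plus 0.22 mM NADP+; Timing: 20 min, room temperature; Technique: resorufin fluorescence at Ex 544/Em 590 nm; Dosing: 20 µM single dose.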
# Calpain2 inh: inhibitors of pig calpain II | 220,000 compounds, 0.37% hits | purified calpain II, fluorogenic peptide substrate, 30 min | inhibition, % at 16 µM | AID 1236;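 active means inhibition above about 50%, limit read from the data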
# Lmaj promast: reduces viability of Leishmania major promastigotes; resazurin fluorescence viability; inhibition, % at 10 µM; 200,000 compounds, 9% hits; AID 1063; in the data active means inhibition above about 50%;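 further: promastigotes grown with compound for 44 hours at 28 °C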
# WT yeast gro inh: growth inhibition of WT yeast, mitochondrial fusion screen. mitochondrial fusion phenotypic screen, WT strain. inhibition, % at 10 µM. 190,000 compounds, 2.1% hits. AID 1362; in the data active means inhibition above about 58%; tested in S. cerevisiae
# PMI act: activators of human phosphomannose isomerase; 190,000 compounds, 0.005% hits; purified human PMI, coupled resazurin fluorescence, 20 min; active compounds read high; 1 = vehicle control, 0 substrate-free wells; AID 1214; activation factor at 20 µM;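 active means activation factor of 2 or more at 20 µM, relative to plate controls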
# The depositor's hits bear a star; · = not tested or not shown; ! = not active in a repeat. Only some compounds are listed: those with a hit (about 9.8% of all), similar ones and a draw of the others.
SMILES,Rad51 HR inh,PMI act satM6P,Calpain2 inh,Lmaj promast,WT yeast gro inh,PMI act
CCCc1cc2c(=O)c(-c3ccc4c(c3)OCCO4)coc2cc1OC(=O)c1ccco1,3,0.9,-120,-8,2,0.8
Cc1nc(-c2ccccc2)sc1C(=O)CSc1ccc(Br)cc1,-6,0.9,16,-4,17,0.9
CC(C)=CC(=O)Nc1ccc(S(=O)(=O)Nc2ccccn2)cc1,9,1,-22,-3,6,1
CC1CCCN(CC(=O)Nc2ccc(S(=O)(=O)N3CCCCCC3)cc2)C1 (stereo not drawn),-6,0.9,8,84*,4,0.9
COC(=O)CSc1nc(SCc2ccc(C)cc2)nc2c1CCCC2,-3,0.9,22,-8,70*,0.9
COc1ccc(NS(=O)(=O)c2ccc(OC)c(NC(=O)CCC3CCCCC3)c2)cc1,-11,1,-4,1,-16,1.1
CC(=O)Nc1ccc(NC(=O)C23CC4CC(C2)CC(n2cnc(Br)n2)(C4)C3)cc1,20,1,5,0,0,1
CCOc1cc(CNc2ncc(-c3ccc(OC)cc3)n2C)ccc1O,4,0.8,-17,65*,-2,0.8
Cc1ccc(Nc2nc(NCCCN3CCOCC3)nc(N)c2[N+](=O)[O-])cc1,28,1,26,51*,10,0.9
Cc1ccc(-n2nc(C(=O)O)c(O)cc2=O)cc1,23,1,-37,-1,-9,0.9
Cn1c(=O)oc2cc(S(=O)(=O)NCc3ccccc3)ccc21,5,1,0,-6,-2,1
CCn1c(SCC(=O)Nc2ccc3c(c2)OCCO3)nnc1-c1c[nH]c2ccccc12,-1,1,-9,60*,-15,0.9
C/C(=N/NC(=O)c1ccccc1)c1ccc(NC(=O)C(F)(F)F)cc1,1,0.9,4,4,13,1
Cc1ccc(OCCCCN(C)Cc2ccccc2)c(Br)c1,4,1,-5,90*,58,1.1
COc1ccccc1-n1cnnc1SCC(=O)Nc1cc(C(C)(C)C)nn1-c1ccccc1,-2,0.8,4,9,78*,0.8
COc1ccc(C(=O)NC(C(=O)NCC(=O)Nc2c(C)cccc2C)C(C)C)cc1 (stereo not drawn),4,1,18,67*,-5,1.2
Cn1ncc2c(Nc3ccc([N+](=O)[O-])cc3)nc(Cl)nc21,10,·,8,·,·,·
CCCCN(C)CCNC(=O)CCNC(=O)Cn1ccc2ccccc2c1=O,7,1,-18,-10,0,1.1
CC(C)NCC(=O)NC12CC3CC(CC(C3)C1)C2,·,1,-24,-6,3,1
CCN(CC)S(=O)(=O)c1ccc(N2CCCC2)c(NS(=O)(=O)c2ccccc2)c1,1,1,-10,63*,-14,0.9
COc1cc(/C=N/NC(=O)C(=O)/C=C2\NC3(CCCC3)Cc3ccccc32)ccc1O,-4,1.2,9,12,35,1
COc1ccc(S(=O)(=O)Nc2cc3c4c(oc3c3ccccc23)CC(C)(C)CC4=O)cc1,7,0.5,-104,100*,37,0.7
CC(C)Oc1ccccc1OCCCOc1cccc2cccnc12,17,1,-7,23,81*,1
COc1ccc(/C=C(/NC(=O)c2ccccc2)c2nc3ccccc3[nH]2)cc1OC,3,0.9,-23,1,-2,0.9
O=S(=O)([N-]c1nc2ccccc2nc1-n1cc[n+](Cc2ccccc2)c1)c1ccc(Cl)cc1,-29,·,-86,·,·,·
SMILES,Rad51 HR inh,PMI act satM6P,Calpain2 inh,Lmaj promast,WT yeast gro inh,PMI act
c1ccc(-c2csc3nnc(SCc4ccc5c(c4)OCCO5)n23)cc1,-2,0.9,1,56*,22,1
COc1cc(-c2nnc(CSc3nnc(Nc4ccc(C(C)C)cc4)s3)o2)cc(OC)c1OC,0,0.9,-40,71*,0,0.9
C=CCn1c(COc2ccc(Cl)cc2)nnc1SCC(=O)c1c(N)n(C)c(=O)n(C)c1=O,-1,0.9,4,-11,-10,1
CCOc1cc(/C=C2\CCCC(C(=O)C(F)(F)F)=C2O)ccc1O,·,1.4,2,15,13,1.3
CCc1ccc(C(O)(c2ccccc2OC)C(CN2CCOCC2)c2ccccc2)cc1 (stereo not drawn),-7,1.1,9,34,77*,1.1
O=C(c1cccc(F)c1)N1CCN(c2cc(N3CCCCC3)c(F)cc2[N+](=O)[O-])CC1,1,0.8,13,18,61*,0.8
COc1cc(C(=O)ON=C2C=C(C)C(=O)C(C)=C2)cc(OC)c1OC,·,0.4,0,89*,2,0.7
CCN(CC)C(=S)Nc1ccc([N+](=O)[O-])cc1,0,1,2,59*,-8,1
CC(Cc1ccccc1)NC(=S)CN1CCCC1=S (stereo not drawn),-3,·,-11,·,·,·
Cc1ccc2nc(NC(=O)CC3Oc4ccccc4NC3=O)sc2c1 (stereo not drawn),-6,·,-12,·,·,·
COc1cccc(NC(=S)N(CCCN2CCC(C)CC2)Cc2cccs2)c1,1,1.1,10,68*,4,1.1
CO/N=C/c1c(-c2ccc(Cl)cc2)nc2cc(C)ccn12,-54,0.9,-30,61*,23,0.9
COc1ccc(-c2oc(NC(=O)c3ccc(C)cc3)c(C#N)c2-c2ccc(OC)cc2)cc1,3,0.9,-151,24,10,0.9
O=C(O)c1ccc(N2C(=O)c3[nH]nc(-c4ccccc4)c3C2c2ccccc2)cc1 (stereo not drawn),·,1.1,18,-5,-2,1.1
COCCCNCCCOc1ccc(Cl)cc1C(C)(C)C,0,1,-11,100*,30,1
C=CCn1c(SCC(N)=O)nc(C)cc1=O,-4,0.9,1,-3,61*,0.8
CCOc1ccc(-n2c(SCC(=O)Nc3cc(C)on3)nc3c([nH]c4ccccc43)c2=O)cc1,5,1,-10,6,19,0.9
C=CCNC(=S)N(CC)c1cccc2ccccc12,8,0.9,13,6,62*,0.9
CCN(CC(=O)NC1CCCC1)S(=O)(=O)c1ccc(C)cc1,3,0.9,16,-6,3,1
Cc1noc(C)c1C(=O)N1CCCC(C(=O)c2cccc(C(F)(F)F)c2)C1 (stereo not drawn),·,0.9,5,3,-3,0.9
CC1CC(C)CN(C(=O)c2cc3cc(Br)cc(Br)c3o2)C1 (stereo not drawn),-13,0.9,34,90*,78*,1
Cc1ccc(-c2ccc(=O)n(CC(=O)NCc3ccc(F)cc3)n2)cc1,50*,1.2,-31,3,7,1.1
Nc1ccc(C(=O)OCC(=O)Nc2cc([N+](=O)[O-])ccc2F)cc1,-1,0.9,-12,1,-25,1
C/C(=C\c1ccccc1)C(=O)NCc1ccco1,9,1,-10,-2,-20,1.1
CN1CCN(c2ccc(CNS(=O)(=O)Cc3cccc(C(F)(F)F)c3)cc2)CC1,·,·,19,·,·,·
